CSC inhib = blocks cancer stem cells; cancer stem cell-like cells viability, luminescence; inhibition, % at 7.5 µM; 300,000 tested, 1.1% active; AID 2717; in the data active = inhibition above about 75%; inconclusive = no clear call, values can overlap the other calls; tested in HMLE shEcad cells
Beta apoptosis = blocks beta cell apoptosis. INS-1E cytokine-induced death, ATP luminescence, 48 h; percent of positive-control rescue, neutral wells zero. protection from apoptosis, % (concentration not given with the values). 300,000 tested, 0.8% active;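 active = Every replicate reaches about 75%, or at least half do and their mean reaches it too, limit read from the data; inconclusive = At least half of replicates reach the limit but their mean does not; inactive = Under half of replicates reach the limit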;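 also: 0% = cytokine-treated negative control wells and 100% = positive control rescue; higher means more ATP so stronger rescue from cytokine killing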
T cruzi repl = T. cruzi replication inhibition. 300,000 tested, 1.4% active. inhibition, % (concentration not given with the values). AID 1885. T. cruzi beta-gal in NIH3T3, luminescence, 90 h;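 active = mean inhibition across valid replicates above about 55%, limit read from the data; inconclusive = mean below that limit but half or more replicates reach it; inactive = mean below it, under half of replicates reach it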;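 also: signal also drops with host cell toxicity which is not excluded here; 0% = plate median of DMSO wells and 100% = zero luminescence signal; higher percent means less beta-gal luminescence so fewer parasites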
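Assay system: NIH/3T3 fibroblasts plus reporter T. cruzi. Amount: NIH/3T3 cells, 5,000 per well. Buffer or medium: DMEM, 2% fetal bovine serum. Doses: compound pinned at 50 nL/well, DMSO. Schedule: ≥90 h infection period, 3 h prior cell attachment. Signal: luminescent β-galactosidase signal after 60 min lysis. Read-out: parasite load inhibition, %.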
Mdm2-MdmX inh = inhibitors of human Mdm2/MdmX interaction; inhibition, % at 8 µM; SaOS-2 split-luciferase Mdm2/MdmX complementation, luminescence; O15151+Q00987; 330,000 tested, 3% active; AID 485346;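 active = inhibition of at least 50% at 8 µM in the primary screen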
Target sequence (O15151 whole entry, looked up): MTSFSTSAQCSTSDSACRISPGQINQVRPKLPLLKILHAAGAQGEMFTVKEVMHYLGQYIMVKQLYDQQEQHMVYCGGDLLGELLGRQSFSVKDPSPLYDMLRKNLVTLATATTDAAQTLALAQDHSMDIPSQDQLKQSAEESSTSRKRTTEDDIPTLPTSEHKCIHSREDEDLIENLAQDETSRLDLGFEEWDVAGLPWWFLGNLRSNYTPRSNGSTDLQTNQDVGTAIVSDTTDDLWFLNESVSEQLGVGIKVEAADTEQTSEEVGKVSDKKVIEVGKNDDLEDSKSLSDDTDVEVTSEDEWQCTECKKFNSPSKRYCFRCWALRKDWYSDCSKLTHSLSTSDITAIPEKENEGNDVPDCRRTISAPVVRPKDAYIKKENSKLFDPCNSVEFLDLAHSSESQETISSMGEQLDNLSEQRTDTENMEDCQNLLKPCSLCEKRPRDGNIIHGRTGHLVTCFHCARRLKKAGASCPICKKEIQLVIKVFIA
Target sequence (Q00987 whole entry, looked up): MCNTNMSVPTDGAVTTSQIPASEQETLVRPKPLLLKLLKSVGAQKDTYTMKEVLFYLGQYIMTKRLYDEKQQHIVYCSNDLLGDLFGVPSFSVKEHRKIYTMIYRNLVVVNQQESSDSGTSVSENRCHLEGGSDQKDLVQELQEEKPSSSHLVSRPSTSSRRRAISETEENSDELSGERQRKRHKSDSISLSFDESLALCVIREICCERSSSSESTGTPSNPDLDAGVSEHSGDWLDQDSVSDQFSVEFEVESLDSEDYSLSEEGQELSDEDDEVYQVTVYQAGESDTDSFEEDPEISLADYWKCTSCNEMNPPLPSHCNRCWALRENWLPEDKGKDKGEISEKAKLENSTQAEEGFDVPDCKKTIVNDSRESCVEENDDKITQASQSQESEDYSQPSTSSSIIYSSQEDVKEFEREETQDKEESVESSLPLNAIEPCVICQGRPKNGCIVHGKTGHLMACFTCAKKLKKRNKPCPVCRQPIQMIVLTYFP
Calb FLC = C. albicans growth modulation with fluconazole; C. albicans CaCi-2 (fluconazole-resistant clinical isolate) + fluconazole, Alamar Blue growth, 48 h; growth inhibition, % (test concentration not listed); 300,000 tested, 0.57% active;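 active = growth inhibition above about 58% in most replicates, limit read from the data, passing the limit was not always enough; inconclusive = exactly half the replicates above a set limit; inactive = most replicates below a set limit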;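 also: all wells also contain fluconazole at 8 µg/ml as a sub-toxic cotreatment; 0% = median of DMSO wells and 100% = median of geldanamycin control wells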
SKKanGAS inh = inhibitors of SKKanGAS S. pyogenes growth in kanamycin (SK-promoter or general growth effect); AID 1662; inhibition, % at 7.5 µM; 300,000 tested, 1.3% active; BacTiter-Glo, 6 h;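 active = mean replicate score, as percent of positive control median, at least 50; inconclusive = mean below 50 but one replicate at or above 50; inactive = mean and every replicate below 50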;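 also: strain carries kanamycin resistance gene driven by streptokinase promoter and grows in 40 µg/ml kanamycin; loss of luminescence reflects streptokinase promoter inhibition or plain growth inhibition; 0% = median of DMSO wells and 100% = positive control at its reference dose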
Mdm2-MdmX conf = confirmation of human Mdm2/MdmX interaction inhibitors; shares compounds with Mdm2-MdmX inh; Mdm2-MdmX binding, luminescent assay; inhibition, % at 8 µM; 10,000 tested, 55% active; AID 489028; in the data active = inhibition above about 40%
Full FLuc ctr = full-length luciferase inhibition in Mdm2/MdmX counter-screen; shares compounds with Mdm2-MdmX inh; SaOS-2 full-length luciferase counterscreen, luminescence; inhibition, % at 8 µM; 6,200 tested, 77% active; AID 504607;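 active = mean inhibition at 8 µM reaching about 37%, which flags the compound as non-specific, limit read from the data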;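 also: p53-null SaOS-2 cells with luciferase driven by a doxycycline-inducible promoter; compound on cells about two nights before reading with doxycycline added after day one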
Numbers without * were called inactive; ? = inconclusive; . = not tested or not shown. A selection: hits, their analogues and other compounds. The true share with any hit is near 5.7%.

SMILES | CSC inhib | Beta apoptosis | T cruzi repl | Mdm2-MdmX inh | Calb FLC | SKKanGAS inh | Mdm2-MdmX conf | Full FLuc ctr
COc1ccc(-n2nnnc2CNC(=O)C2CC(=O)N(c3ccc(Cl)cc3)C2)cc1 (configuration not stated) | -1.3 | -0.2 | -8.9 | 19.0 | 1.9 | -5.2 | . | .
COc1ccc(-c2c(-c3ccccc3OC)oc3ccccc23)cc1F | 25.8 | 1.0 | . | 1.2 | . | . | . | .
Cn1c(C(=O)NCCC2=CCCCC2)cc2c(=O)n3ccccc3nc21 | -10.7 | -7.0 | 25.2 | 1.1 | -3.5 | 1.2 | . | .
O=C(c1ccc2c(c1)N(Cc1ccccc1)C(=O)c1ccccc1S2)N1CCCC1 | -0.9 | 5.0 | 28.0 | 19.9 | 12.9 | -2.2 | . | .
CCc1ccc2c(c1)C1(NN=C(c3ccc(C)cc3)S1)C(=O)N2 (configuration not stated) | 9.2 | 49.8 | ? | 74.3* | -10.1 | 80.4* | 67.8* | 63.2*
COc1ncc(-c2ccc3c(c2)S(=O)(=O)c2cccc(C(=O)O)c2C3=O)cn1 | -13.2 | -0.7 | . | 13.1 | . | . | . | .
CCOC(=O)CS(=O)(=O)c1ccccc1 | -6.0 | . | -2.0 | 9.1 | 0.2 | -0.3 | . | .
Cc1ccc(S(=O)(=O)NCCC(=O)NCC(c2cccs2)N2CCOCC2)cc1 (configuration not stated) | -11.3 | . | -5.4 | 5.8 | -3.8 | -11.4 | . | .
CC(=O)c1ccc(N2CCN(S(=O)(=O)c3ccc4c(c3)CC(C)N4C(=O)C3CC3)CC2)cc1 (configuration not stated) | 12.1 | . | -13.5 | 14.5 | 4.2 | -9.1 | . | .
Cc1ccc(OCCC(=O)OCC(=O)Nc2ccc3c(c2)OCO3)cc1 | -7.1 | -8.2 | -15.5 | -10.8 | -0.4 | -5.0 | . | .
Cc1ccc(-c2nn3c(C)nnc3c3ccccc23)cc1S(=O)(=O)NC(C)c1ccccc1 (configuration not stated) | -2.9 | 34.0 | 29.1 | 61.5* | 1.4 | 7.3 | 29.6 | .
O=C1C(=O)c2ccccc2C(O)=C1C1CCC(c2ccc(Cl)cc2)CC1 (configuration not stated) | 45.0 | 12.3 | . | 89.9* | . | . | 27.2 | .
COc1ccc(-c2[nH]ncc2-c2ccc3c(c2)OCCO3)c(O)c1 | -11.5 | -50.5 | 7.3 | 84.1* | -4.4 | 26.4 | 90.0* | 51.8*
CC(C)Cn1c(N)c(C(=O)CSc2cc(Cl)ccc2Cl)c(=O)n(C)c1=O | 36.9 | 23.7 | -6.3 | 68.8* | 29.8 | 6.7 | -2.3 | .
CC(=O)Nc1cccc(NC(=O)C(=O)NCC(c2ccco2)N2CCc3ccccc32)c1 (configuration not stated) | 10.5 | -3.9 | 6.1 | 11.8 | 2.9 | 3.5 | . | .
CCOC(=O)c1c(NC(=S)NC(=O)c2cnn(CC)c2)sc2c1CCC(C)C2 (configuration not stated) | -1.9 | -5.5 | 4.7 | 54.1* | -0.3 | 7.7 | 7.8 | .
CCCN(CCC)S(=O)(=O)c1ccc(C(=O)OCCN2C(=O)c3cccc4c(N5CCOCC5)ccc(c34)C2=O)cc1 | -2.8 | 0.9 | -8.1 | 40.9 | 28.1 | -0.8 | . | .
O=C(NNC(=S)Nc1ccccc1)c1cccs1 | -8.8 | -0.7 | -11.5 | -26.6 | -1.9 | 2.3 | . | .
CC1CCN(CCCNC(=O)c2ccc3c(=O)n(Cc4ccc(Cl)cc4)c(=S)[nH]c3c2)CC1 | 88.0* | -6.3 | 7.7 | 88.1* | 19.8 | 14.0 | 38.2 | 76.5*
COc1ccc(Cl)cc1NC(=O)CN(C)C(=O)c1sc2ccccc2c1Cl | . | 0.9 | . | 54.0* | . | . | 17.5 | .
O=C(CCC(=O)N1CCN(S(=O)(=O)c2ccccc2)CC1)c1ccc(Br)cc1 | 4.6 | 2.6 | . | 13.6 | . | . | . | .
Cc1cc(C)c(S(=O)(=O)N2CCCCC2CCNC(=O)C(=O)NCCN2CCOCC2)c(C)c1 (configuration not stated) | -5.9 | 4.5 | 17.9 | 10.0 | -0.7 | -11.3 | . | .
O=C(Nc1cc(C(F)(F)F)cc(C(F)(F)F)c1)Nc1cnn(-c2ccc([N+](=O)[O-])cc2)c1C(F)(F)F | 101.9* | 115.7* | -6.6 | 100.3* | -12.1 | 32.5 | 93.3* | 60.0*
COc1ccccc1NC(=O)N(Cc1ccco1)Cc1cc2cc(C)cc(C)c2[nH]c1=O | 0.2 | 6.8 | 29.9 | 53.1* | 6.0 | 22.4 | 37.0 | .
Cc1ccc(S(=O)(=O)N2C[C@@H]3[C@H]4CC[C@H](C4)[C@@H]3[C@@H](C)[C@@H]2c2ccn(Cc3ccccc3)c2)cc1 | . | . | . | 50.3* | . | . | 8.7 | .
SMILES | CSC inhib | Beta apoptosis | T cruzi repl | Mdm2-MdmX inh | Calb FLC | SKKanGAS inh | Mdm2-MdmX conf | Full FLuc ctr
COc1ccc(CN2C(=NC(=O)C3CC3)SC3CS(=O)(=O)CC32)cc1 (configuration not stated) | -2.0 | -1.4 | -3.6 | 9.4 | 1.9 | -2.0 | . | .
c1ccc(N2CCN(c3ncnc4sc5c(c34)CCC5)CC2)cc1 | 13.5 | -0.2 | 2.0 | 66.9* | -41.4 | 21.1 | 56.2* | 38.6*
COCC(=O)Nc1c(C(=O)Nc2ccccc2OC)oc2ccccc12 | 4.0 | 2.3 | -6.6 | -1.0 | 1.5 | -5.4 | . | .
N#Cc1c2ccc([N+](=O)[O-])cc2[n+]([O-])n1-c1ccccc1 | . | 101.4* | . | 77.3* | . | . | 35.5 | .
N#Cc1ccccc1Sc1ccccc1C(=O)NCC(c1ccco1)N1CCCCC1 (configuration not stated) | 1.4 | -3.1 | . | 9.0 | . | . | . | .
Clc1ccc2nc(N3CCNCC3)nc(-c3ccccc3)c2c1 | 17.8 | 1.2 | 3.8 | 63.6* | -21.3 | 7.4 | 21.3 | .
CC1(C)CCc2cc(S(=O)(=O)N3CCN(S(=O)(=O)c4c(F)cccc4F)CC3)ccc2O1 | . | 1.8 | . | 7.3 | . | . | . | .
CC(SC1=NCCS1)C(=O)Nc1nnc(-c2ccc(Br)cc2)s1 (configuration not stated) | 56.4 | -5.4 | 13.8 | 52.2* | -2.7 | 14.9 | 18.6 | .
CCCC(=O)NC(c1ccc(C(C)C)cc1)c1ccc2cccnc2c1O (configuration not stated) | 99.4* | . | 56.8* | 80.3* | 88.5* | 84.2* | 88.1* | 21.2
COc1ccc(-c2csc3ncnc(NCCO)c23)cc1 | -8.8 | 2.9 | -24.8 | 70.6* | -2.0 | 5.3 | 59.2* | 26.2
O=C(NCC(c1ccco1)N1CCN(c2ccccc2)CC1)C(=O)NC1CC1 (configuration not stated) | -0.5 | -12.6 | -6.7 | -2.4 | -3.8 | -0.8 | . | .
O=C(CCCCCn1c(=S)[nH]c2ccc(N3CCOCC3)cc2c1=O)NCCc1ccccc1 | 38.9 | -2.9 | 33.2 | 51.4* | 1.3 | 5.3 | -9.7 | .
COc1ccc(C(=O)Nc2ncc(C)s2)cc1S(=O)(=O)N1CCOCC1 | 1.5 | -3.5 | . | -20.0 | . | . | . | .
CCOC(=O)c1[nH]c2c(c1C)C(=O)CC(c1ccco1)C2 (configuration not stated) | 60.2 | 33.1 | 3.4 | 60.3* | 0.9 | 6.8 | 58.8* | 84.4*
O=[N+]([O-])c1ccc(C[n+]2cc(-c3ccc(Cl)c(Cl)c3)n3c2CCCCC3)cc1 | 7.1 | -5.2 | 20.3 | 7.8 | 0.8 | 7.6 | . | .
O=C(NCCCN1CCOCC1)c1cccc(NS(=O)(=O)c2ccc(Br)cc2)c1 | . | -1.4 | . | -9.1 | . | . | . | .
O=C(Cn1cnc2sc(-c3ccccc3)cc2c1=O)NCc1ccccc1 | . | . | -14.8 | 77.5* | 1.8 | -8.0 | 55.8* | 56.0*
COC(=O)[C@@H]1[C@@H](C#N)C2(c3ccccc3-c3ccccc32)N(c2ccc(Cl)cc2)N1C#N | 104.8* | -10.1 | -43.0 | 59.8* | 10.3 | ? | 50.2* | 32.8

Source: PubChem BioAssay
